{"source": "ChEMBL document CHEMBL3351588", "about": "“Design, synthesis and biological evaluation of N-alkyl or aryl substituted isoindigo derivatives as potential dual cyclin-dependent kinase 2 (CDK2)/glycogen synthase kinase 3β (GSK-3β) phosphorylation inhibitors” (Eur J Med Chem, 2014)", "key": {"K562 [1]": {"tested_on": "K562", "experiment": "Induction of cell cycle arrest in human K562 cells assessed as accumulation at G0/G1 phase at 20 uM after 24 hrs by propidium iodide staining based flow cytometry (reference value: 36.14%)", "type": "functional"}, "K562 [2]": {"tested_on": "K562", "experiment": "Induction of necrosis in human K562 cells after 24 hrs by Annexin V-FITC/propidium iodide staining based flow cytometry", "type": "functional, cell-based", "how_it_was_run": "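Cells exposed to 0, 5.0, 10.0, 15.0, 20.0 or 30.0 μM for 24 h, or 0.5% DMSO. Stained with FITC–Annexin V and PI counterstain, then read by flow cytometry. Annexin V+/PI− scored as early apoptotic; Annexin V+/PI+ scored as late apoptotic/necrotic.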"}, "K562 [3]": {"tested_on": "K562", "experiment": "Increase in GSK3beta protein expression in human K562 cells at 5 to 30 uM after 24 hrs by Western blotting method", "type": "functional, cell-based", "how_it_was_run": "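K562 cells treated for 24 h; negative control DMSO 0.5% v/v, meisoindigo positive control. Lysates separated on 10% SDS-PAGE and transferred to nitrocellulose. Blocked with 5% milk in PBS-0.1% Tween-20, then probed for GSK-3β and p-GSK-3β (Ser9) for 2 h at room temperature, with β-actin as loading control. Detected with IRDye secondaries by infrared imaging and quantified by band gray value; p<0.05 versus DMSO.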"}, "K562 [4]": {"tested_on": "K562", "experiment": "Induction of apoptosis in human K562 cells assessed as early apoptotic cells level at 5 uM after 24 hrs by Annexin V-FITC/propidium iodide staining based flow cytometry (reference value: […])", "type": "functional"}, "K562 [5]": {"tested_on": "K562", "experiment": "Reduction in CDK2 protein expression in human K562 cells at 5 to 30 uM after 24 hrs by Western blotting method", "type": "functional, cell-based"}, "K562 [6]": {"tested_on": "K562", "experiment": "Induction of necrosis in human K562 cells after 48 hrs by Annexin V-FITC/propidium iodide staining based flow cytometry", "type": "functional, cell-based"}, "K562 [7]": {"tested_on": "K562", "experiment": "Induction of apoptosis in human K562 cells assessed as late apoptotic cells level at 5 uM after 24 hrs by Annexin V-FITC/propidium iodide staining based flow cytometry (reference value: 0.79%)", "type": "functional", "how_it_was_run": "(§1)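 K562 cells exposed for 24 h or 48 h to 0, 5.0, 10.0, 15.0, 20.0 or 30.0 µM; vehicle DMSO 0.5% v/v. Cells stained with FITC-Annexin V, then counterstained with PI, and analysed by FACScan flow cytometry. Quadrants: Annexin V−/PI− viable; Annexin V+/PI− early apoptotic; Annexin V+/PI+ late apoptotic/necrotic.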"}, "K562 [8]": {"tested_on": "K562", "experiment": "Induction of cell cycle arrest in human K562 cells assessed as accumulation at G2/M phase at 10 uM after 24 hrs by propidium iodide staining based flow cytometry (reference value: 18.96%)", "type": "functional"}, "K562 [9]": {"tested_on": "K562", "experiment": "Induction of apoptosis in human K562 cells assessed as necrotic cells level at 20 uM after 48 hrs by Annexin V-FITC/propidium iodide staining based flow cytometry (reference value: 0.01%)", "type": "functional", "how_it_was_run": "as §1"}, "K562 [10]": {"tested_on": "K562", "experiment": "Induction of cell cycle arrest in human K562 cells assessed as accumulation at G0/G1 phase at 30 uM after 24 hrs by propidium iodide staining based flow cytometry (reference value: 36.14%)", "type": "functional"}, "K562 [11]": {"tested_on": "K562", "experiment": "Induction of apoptosis in human K562 cells assessed as late apoptotic cells level at 20 uM after 48 hrs by Annexin V-FITC/propidium iodide staining based flow cytometry (reference value: 0.54%)", "type": "functional", "how_it_was_run": "as §1"}, "K562 [12]": {"tested_on": "K562", "experiment": "Induction of cell cycle arrest in human K562 cells assessed as accumulation at G2/M phase at 30 uM after 24 hrs by propidium iodide staining based flow cytometry (reference value: 18.96%)", "type": "functional"}, "K562 [13]": {"tested_on": "K562", "experiment": "Induction of cell cycle arrest in human K562 cells assessed as accumulation at S phase at 20 uM after 24 hrs by propidium iodide staining based flow cytometry (reference value: 44.90%)", "type": "functional"}, "K562 [14]": {"tested_on": "K562", "experiment": "Induction of apoptosis in human K562 cells assessed as viable cells level at 30 uM after 48 hrs by Annexin V-FITC/propidium iodide staining based flow cytometry (reference value: 99.21%)", "type": "functional", "how_it_was_run": "as §1"}, "K562 [15]": {"tested_on": "K562", "experiment": "Cytotoxicity against human K562 cells after 48 hrs by SRB assay", "type": "functional, cell-based", "settings": "K562, 48 h", "how_it_was_run": "(§2)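 Cells seeded at 5 × 10³ per well and allowed to attach for 12 h, then exposed to a range of drug concentrations in their own medium for 48 h. Fixed with ice-cold TCA for 1 h at 4 °C, washed, then stained with 0.4% SRB for 30 min at room temperature. IC50 is the mean of three independent experiments.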"}, "K562 [16]": {"tested_on": "K562", "experiment": "Induction of cell cycle arrest in human K562 cells assessed as accumulation at G2/M phase at 20 uM after 24 hrs by propidium iodide staining based flow cytometry (reference value: 18.96%)", "type": "functional"}, "K562 [17]": {"tested_on": "K562", "experiment": "Induction of cell morphological changes in human K562 cells assessed as nuclear fragmentation at 5 to 30 uM after 24 hrs by Hoechst 33342/propidium iodide staining based inverted fluorescence microscopy", "type": "functional", "how_it_was_run": "(§3)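 Cells treated for 24 h with 5.0–30.0 μM or with 0.5% DMSO, then collected and washed with PBS. Stained with Hoechst 33342 (5.0 μg/mL, 10 min, 37 °C), then with PI (10.0 μg/mL, 10 min, room temperature, dark). Nuclei scored by fluorescence microscopy as condensed/bright, fragmented, or PI-positive.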"}, "K562 [18]": {"tested_on": "K562", "experiment": "Induction of apoptosis in human K562 cells assessed as late apoptotic cells level at 15 uM after 24 hrs by Annexin V-FITC/propidium iodide staining based flow cytometry (reference value: 0.79%)", "type": "functional", "how_it_was_run": "as §1"}, "K562 [19]": {"tested_on": "K562", "experiment": "Induction of apoptosis in human K562 cells assessed as viable cells level at 15 uM after 48 hrs by Annexin V-FITC/propidium iodide staining based flow cytometry (reference value: 99.21%)", "type": "functional", "how_it_was_run": "as §1"}, "K562 [20]": {"tested_on": "K562", "experiment": "Induction of apoptosis in human K562 cells assessed as necrotic cells level at 5 uM after 24 hrs by Annexin V-FITC/propidium iodide staining based flow cytometry (reference value: 0.0%)", "type": "functional", "how_it_was_run": "as §1"}, "K562 [21]": {"tested_on": "K562", "experiment": "Induction of apoptosis in human K562 cells assessed as early apoptotic cells level at 20 uM after 24 hrs by Annexin V-FITC/propidium iodide staining based flow cytometry (reference value: […])", "type": "functional"}, "K562 [22]": {"tested_on": "K562", "experiment": "Induction of apoptosis in human K562 cells assessed as late apoptotic cells level at 20 uM after 24 hrs by Annexin V-FITC/propidium iodide staining based flow cytometry (reference value: 0.79%)", "type": "functional", "how_it_was_run": "as §1"}, "K562 [23]": {"tested_on": "K562", "experiment": "Induction of apoptosis in human K562 cells assessed as necrotic cells level at 15 uM after 24 hrs by Annexin V-FITC/propidium iodide staining based flow cytometry (reference value: 0.0%)", "type": "functional", "how_it_was_run": "as §1"}, "K562 [24]": {"tested_on": "K562", "experiment": "Induction of apoptosis in human K562 cells assessed as early apoptotic cells level at 30 uM after 48 hrs by Annexin V-FITC/propidium iodide staining based flow cytometry (reference value: 0.24%)", "type": "functional", "how_it_was_run": "as §1"}, "[25]": {"experiment": "Cytotoxicity against human VEC cells after 48 hrs by SRB assay", "type": "cell-based", "how_it_was_run": "as §2"}, "K562 [26]": {"tested_on": "K562", "experiment": "Induction of cell cycle arrest in human K562 cells assessed as accumulation at S phase at 30 uM after 24 hrs by propidium iodide staining based flow cytometry (reference value: 44.90%)", "type": "functional"}, "K562 [27]": {"tested_on": "K562", "experiment": "Induction of cell morphological changes in human K562 cells assessed as chromatin condensation at 5 to 30 uM after 24 hrs by Hoechst 33342/propidium iodide staining based inverted fluorescence microscopy", "type": "functional", "how_it_was_run": "as §3"}, "HeLa": {"tested_on": "HeLa", "experiment": "Cytotoxicity against human HeLa cells after 48 hrs by SRB assay", "type": "functional, cell-based", "how_it_was_run": "as §2"}}, "note": "Activity calls are given as the source filed them. The rule behind the calls is not given here.", "data": [{"smiles": "COc1ccc(N2C(=O)/C(=C3/C(=O)Nc4ccccc43)c3ccccc32)cc1", "values": [{"measurement": "Activity", "setting": "K562 [1]", "value": 32.01, "unit": "%"}, {"measurement": "Activity", "setting": "K562 [2]", "value": "Dose-dependent effect"}, {"measurement": "Activity", "setting": "K562 [3]", "value": "Dose-dependent effect"}, {"measurement": "Activity", "setting": "K562 [4]", "value": 2.25, "unit": "%"}, {"measurement": "inhibition", "setting": "K562 [5]", "value": "Dose-dependent effect"}, {"measurement": "Activity", "setting": "K562 [6]", "value": "Dose-dependent effect"}, {"measurement": "Activity", "setting": "K562 [7]", "value": 1.54, "unit": "%"}, {"measurement": "Activity", "setting": "K562 [8]", "value": 14.31, "unit": "%"}, {"measurement": "Activity", "setting": "K562 [9]", "value": 0.51, "unit": "%"}, {"measurement": "Activity", "setting": "K562 [10]", "value": 25.43, "unit": "%"}, {"measurement": "Activity", "setting": "K562 [11]", "value": 11.56, "unit": "%"}, {"measurement": "Activity", "setting": "K562 [12]", "value": 11.8, "unit": "%"}, {"measurement": "Activity", "setting": "K562 [13]", "value": 56.34, "unit": "%"}, {"measurement": "Activity", "setting": "K562 [14]", "value": 62.69, "unit": "%"}, {"measurement": "IC50", "setting": "K562 [15]", "value": 7.8, "unit": "µM"}, {"measurement": "Activity", "setting": "K562 [16]", "value": 11.65, "unit": "%"}, {"measurement": "Activity", "setting": "K562 [17]", "value": "Active"}, {"measurement": "Activity", "setting": "K562 [18]", "value": 4.48, "unit": "%"}, {"measurement": "Activity", "setting": "K562 [19]", "value": 95.68, "unit": "%"}, {"measurement": "Activity", "setting": "K562 [20]", "value": 0, "unit": "%"}, {"measurement": "Activity", "setting": "K562 [21]", "value": 14.44, "unit": "%"}, {"measurement": "Activity", "setting": "K562 [22]", "value": 12.65, "unit": "%"}, {"measurement": "Activity", "setting": "K562 [23]", "value": 0.01, "unit": "%"}, {"measurement": "Activity", "setting": "K562 [24]", "value": 19.3, "unit": "%"}, {"measurement": "IC50", "setting": "[25]", "value": "> 200", "unit": "µM"}, {"measurement": "Activity", "setting": "K562 [26]", "value": 62.77, "unit": "%"}, {"measurement": "Activity", "setting": "K562 [27]", "value": "Active"}, {"measurement": "IC50", "setting": "HeLa", "value": 166, "unit": "µM"}]}]}
